Reference: ChEMBL document CHEMBL4813988, “Design and synthesis of N-(3-sulfamoylphenyl)amides as Trypanosoma brucei leucyl-tRNA synthetase inhibitors” (Eur J Med Chem, 2021)

Test system: Trypanosoma brucei
Assay: Potency index, ratio of IC50 of ZCL539 to IC50 of compound for inhibition of Trypanosoma brucei LeuRS expressed in Escherichia coli BL21 (DE3)-RIPL cells preincubated for 20 mins in presence of [14C]leucine followed by incubation with ATP for 15 mins by liquid scintillation counting method
Conditions: time 35.0 min

**Q.** For `CC(C)C[C@H](N)C(=O)NS(=O)(=O)c1cccc(NC(=O)c2ccc(OCc3ccccc3)cc2)c1`, which Ratio IC50 is on record?
**A.** 700

**Q.** For `COc1ccc(C(=O)Nc2cccc(S(=O)(=O)NC(=O)[C@@H](N)CC(C)C)c2)cc1`, which Ratio IC50 is on record?
**A.** > 700

Test system: Trypanosoma brucei brucei
Assay: Antitrypanosomal activity against bloodstream form of Trypanosoma brucei brucei 221 assessed as parasite growth inhibition incubated for 72 hrs by resazurin staining based assay
Type: functional, organism-based
Conditions: Trypanosoma brucei, 221, 72 h
Method in brief: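 Trypanosomes kept in log phase in complete HMI-11 by subculture every 2-3 days, counted by hemocytometer, plated at final 1.0 × 10⁵/mL with serially DMSO-diluted compound (final 0.4% DMSO), triplicate wells. 72 h at 37 °C, 5% CO₂; resazurin added, further 5 h. Fluorescence ex 544/em 590 nm; triplicates averaged, IC₅₀ from sigmoidal dose-response fit.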

**Q.** With `CC(C)C[C@H](N)C(=O)NS(=O)(=O)c1cccc(NC(=O)c2ccc(OCc3ccccc3)cc2)c1` as the molecule, how does the IC50 read?
**A.** 69.8 µM

**Q.** With `Cc1ccc(C(=O)Nc2ccc(S(=O)(=O)O)c3cc(S(=O)(=O)O)cc(S(=O)(=O)O)c23)cc1NC(=O)c1cccc(NC(=O)Nc2cccc(C(=O)Nc3cc(C(=O)Nc4ccc(S(=O)(=O)O)c5cc(S(=O)(=O)O)cc(S(=O)(=O)O)c45)ccc3C)c2)c1` [SURAMIN] as the molecule, how does the IC50 read?
**A.** 7 ng/mL

**Q.** For `N=C(N)c1ccc(OCCCCCOc2ccc(C(=N)N)cc2)cc1` [PENTAMIDINE], which IC50 is on record?
**A.** 9 ng/mL

Test system: not listed separately
Assay: Inhibition of Trypanosoma brucei LeuRS expressed in Escherichia coli BL21 (DE3)-RIPL cells preincubated for 20 mins in presence of [14C]leucine followed by incubation with ATP for 15 mins by liquid scintillation counting method
Conditions: not given

**Q.** Which IC50 does the source give for `CCOc1ccc(C(=O)Nc2cccc(S(=O)(=O)NC(=O)[C@@H](N)CC(C)C)c2)cc1` here?
**A.** 0.5 µM

**Q.** With `Cc1ccccc1C(=O)Nc1cccc(S(=O)(=O)NC(=O)[C@@H](N)CC(C)C)c1` as the molecule, how does the IC50 read?
**A.** 14.3 µM

**Q.** Which IC50 does the source give for `CC(C)C[C@H](N)C(=O)NS(=O)(=O)c1cccc(NC(=O)c2ccc(OCc3ccccc3)cc2)c1` here?
**A.** 0.25 µM

**Q.** Which IC50 does the source give for `CC(C)C[C@H](N)C(=O)NS(=O)(=O)c1cccc(NC(=O)c2cccc(Oc3ccccc3)c2)c1` here?
**A.** 8.6 µM

**Q.** For `CC(C)C[C@H](N)C(=O)NS(=O)(=O)c1cccc(NC(=O)c2ccc([N+](=O)[O-])cc2)c1`, which IC50 is on record?
**A.** 14.7 µM

**Q.** Which IC50 does the source give for `CC(C)C[C@H](N)C(=O)NS(=O)(=O)c1cccc(NC(=O)c2ccco2)c1` here?
**A.** 3.7 µM

**Q.** With `CC(C)C[C@H](N)C(=O)NS(=O)(=O)c1cccc(NC(=O)c2ccccc2)c1` as the molecule, how does the IC50 read?
**A.** 9.4 µM

**Q.** With `CC(C)C[C@H](N)C(=O)NS(=O)(=O)c1cccc(NC(=O)c2ccc(Br)cc2)c1` as the molecule, how does the IC50 read?
**A.** 5.2 µM

**Q.** For `CC(C)C[C@H](N)C(=O)NS(=O)(=O)c1cccc(NC(=O)c2ccccc2[N+](=O)[O-])c1`, which IC50 is on record?
**A.** 11.5 µM

**Q.** With `COc1cccc(C(=O)Nc2cccc(S(=O)(=O)NC(=O)[C@@H](N)CC(C)C)c2)c1` as the molecule, how does the IC50 read?
**A.** 2.4 µM

**Q.** Which IC50 does the source give for `COc1cc(C(=O)Nc2cccc(S(=O)(=O)NC(=O)[C@@H](N)CC(C)C)c2)cc(OC)c1OC` here?
**A.** 1.48 µM

**Q.** With `CC(C)C[C@H](N)C(=O)NS(=O)(=O)c1cccc(NC(=O)c2cccs2)c1` as the molecule, how does the IC50 read?
**A.** 6.2 µM

**Q.** For `CC(C)C[C@H](N)C(=O)NS(=O)(=O)c1cccc(NC(=O)c2cccc(-c3ccccc3)c2)c1`, which IC50 is on record?
**A.** 3.6 µM

**Q.** Which IC50 does the source give for `CC(C)C[C@H](N)C(=O)NS(=O)(=O)c1ccc(NC(=O)c2ccc(Br)cc2)cc1` here?
**A.** 31.2 µM

**Q.** With `CC(C)C[C@H](N)C(=O)NS(=O)(=O)c1ccc(NC(=O)c2cccc([N+](=O)[O-])c2)cc1` as the molecule, how does the IC50 read?
**A.** > 1000 µM

**Q.** Which IC50 does the source give for `CC(C)C[C@H](N)C(=O)NS(=O)(=O)c1cccc(NC(=O)c2ccc(O)cc2)c1` here?
**A.** 0.3 µM

**Q.** Which IC50 does the source give for `CC(C)C[C@H](N)C(=O)NS(=O)(=O)c1cccc(NC(=O)c2cccc([N+](=O)[O-])c2)c1` here?
**A.** 8.6 µM

**Q.** With `CC(C)C[C@H](N)C(=O)NS(=O)(=O)c1cccc(NC(=O)c2ccc(F)cc2)c1` as the molecule, how does the IC50 read?
**A.** 6.4 µM

**Q.** Which IC50 does the source give for `CC(C)C[C@H](N)C(=O)NS(=O)(=O)c1ccc(NC(=O)c2ccc(Cl)cc2)cc1` here?
**A.** 116 µM

**Q.** For `CC(C)C[C@H](N)C(=O)NS(=O)(=O)c1ccc(NC(=O)c2cccc(Cl)c2)cc1`, which IC50 is on record?
**A.** 42.8 µM

**Q.** With `CCCCOc1ccc(C(=O)Nc2cccc(S(=O)(=O)NC(=O)[C@@H](N)CC(C)C)c2)cc1` as the molecule, how does the IC50 read?
**A.** 0.8 µM

**Q.** For `Cc1cccc(C(=O)Nc2ccc(S(=O)(=O)NC(=O)[C@@H](N)CC(C)C)cc2)c1`, which IC50 is on record?
**A.** 59.7 µM

**Q.** With `CC(C)C[C@H](N)C(=O)NS(=O)(=O)c1ccc(NC(=O)c2ccccc2)cc1` as the molecule, how does the IC50 read?
**A.** 96 µM

**Q.** Which IC50 does the source give for `Cc1ccc(C(=O)Nc2cccc(S(=O)(=O)NC(=O)[C@@H](N)CC(C)C)c2)cc1` here?
**A.** 14 µM

**Q.** With `COc1cccc(-c2cccc(C(=O)Nc3cccc(S(=O)(=O)NC(=O)[C@@H](N)CC(C)C)c3)c2)c1` as the molecule, how does the IC50 read?
**A.** 3.6 µM

**Q.** Which IC50 does the source give for `COc1ccc(-c2cccc(C(=O)Nc3cccc(S(=O)(=O)NC(=O)[C@@H](N)CC(C)C)c3)c2)cc1` here?
**A.** 1.8 µM

**Q.** Which IC50 does the source give for `CC(C)C[C@H](N)C(=O)NS(=O)(=O)c1cccc(NC(=O)c2ccc(Oc3ccccc3)cc2)c1` here?
**A.** 1.3 µM

**Q.** Which IC50 does the source give for `CC(C)C[C@H](N)C(=O)NS(=O)(=O)c1cccc(NC(=O)OCc2ccccc2)c1` here?
**A.** 4 µM

**Q.** For `NS(=O)(=O)c1ccc(NC(=S)NC(=O)COc2ccc(Br)cc2Cl)cc1`, which IC50 is on record?
**A.** 174 µM

**Q.** With `CC(C)C[C@H](N)C(=O)NS(=O)(=O)c1ccc(NC(=O)c2ccc([N+](=O)[O-])cc2)cc1` as the molecule, how does the IC50 read?
**A.** 32.7 µM

**Q.** With `COc1ccc(C(=O)Nc2cccc(S(=O)(=O)NC(=O)[C@@H](N)CC(C)C)c2)cc1` as the molecule, how does the IC50 read?
**A.** 0.24 µM

**Q.** Which IC50 does the source give for `Cc1cccc(C(=O)Nc2cccc(S(=O)(=O)NC(=O)[C@@H](N)CC(C)C)c2)c1` here?
**A.** 9.5 µM

**Q.** With `CC(C)C[C@H](N)C(=O)NS(=O)(=O)c1cccc(NC(=O)c2ccc(Cl)cc2)c1` as the molecule, how does the IC50 read?
**A.** 4.9 µM

**Q.** For `CC(C)C[C@H](N)C(=O)Nc1ccc(S(=O)(=O)NC(=O)[C@@H](N)CC(C)C)cc1`, which IC50 is on record?
**A.** 107 µM

**Q.** Which IC50 does the source give for `Cc1ccc(C(=O)Nc2ccc(S(=O)(=O)NC(=O)[C@@H](N)CC(C)C)cc2)cc1` here?
**A.** 39.1 µM

**Q.** For `CC(C)C[C@H](N)C(=O)NS(=O)(=O)c1cccc(NC(=O)c2ccc(-c3ccccc3)cc2)c1`, which IC50 is on record?
**A.** 5.8 µM

**Q.** Which IC50 does the source give for `COc1ccc(C(=O)Nc2cccc(S(=O)(=O)NC(=O)[C@@H](N)CC(C)C)c2)cc1OC` here?
**A.** 0.66 µM

**Q.** With `CC(C)C[C@H](N)C(=O)NS(=O)(=O)c1cccc(NC(=O)c2ccc(OC(C)C)cc2)c1` as the molecule, how does the IC50 read?
**A.** 3.9 µM
